Measured values taken from ChEMBL document CHEMBL3286129, “Optimization of peptidomimetic boronates bearing a P3 bicyclic scaffold as proteasome inhibitors” (Eur J Med Chem, 2014).
Activity calls are given as the source filed them. The rule behind the calls is not given here.

Key:
[1] = Growth inhibition of human OVCAR3 cells; assay type: functional; conditions: OVCAR-3
HT-29 = experiment: Growth inhibition of human HT-29 cells; assay type: functional
IGROV-1 = experiment: Growth inhibition of human IGROV1 cells; assay type: functional
COLO 205 = experiment: Growth inhibition of human COLO205 cells; assay type: functional
[2] = Cytotoxicity against human renal cancer cells assessed as cell growth at 10 uM relative to control; assay type: functional; conditions: Cancer cell lines, read-out: Activity
Summary of the method: (§1)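 Single-concentration screen against a panel of human cancer cell lines. Each value is the mean percent growth across the cell lines of that tumour subpanel.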

Chymotrypsinogen A = Chymotrypsinogen A (Bos taurus, UniProt P00766); experiment: Inhibition of bovine pancreatic alpha-chymotrypsin using Suc-Leu-Leu-Val-Tyr-AMC as substrate by fluorescence assay; conditions: read-out: Ki
Summary of the method: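 Enzyme incubated at 20 °C in 50 mM Tris pH 8.0, 100 mM NaCl, 5 mM EDTA, 7.5% DMSO with varied inhibitor concentrations. Substrate hydrolysis followed for 10 min. Ki from progress curves; mean of three determinations.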

[3] = Growth inhibition of human UACC257 cells; assay type: functional
MDA-MB-231 = experiment: Growth inhibition of human MDA-MB-231 cells; assay type: functional
[4] = Cytotoxicity against human ovarian cancer cells assessed as cell growth at 10 uM relative to control; assay type: functional; conditions: Cancer cell lines, read-out: Activity; summary of the method: as §1
HOP-62 = experiment: Growth inhibition of human HOP62 cells; assay type: functional
[5] = Growth inhibition of human BT549 cells; assay type: functional
MCF7 = experiment: Growth inhibition of human MCF7 cells; assay type: functional
NCI-H322M = experiment: Growth inhibition of human NCI-H322M cells; assay type: functional
NCI-H23 = experiment: Growth inhibition of human NCI-H23 cells; assay type: functional
A498 = experiment: Growth inhibition of human A498 cells; assay type: functional
[6] = Growth inhibition of human RXF393 cells; assay type: functional
[7] = target: Proteasome Macropain subunit (Homo sapiens) (UniProt P49721); experiment: Inhibition of trypsin-like activity of 20S proteasome in human erythrocytes using Boc-Leu-Arg-Arg-AMC as substrate by fluorescence assay; assay type: cell-based
Chain of Proteasome Macropain subunit (Homo sapiens) (P49721 whole entry): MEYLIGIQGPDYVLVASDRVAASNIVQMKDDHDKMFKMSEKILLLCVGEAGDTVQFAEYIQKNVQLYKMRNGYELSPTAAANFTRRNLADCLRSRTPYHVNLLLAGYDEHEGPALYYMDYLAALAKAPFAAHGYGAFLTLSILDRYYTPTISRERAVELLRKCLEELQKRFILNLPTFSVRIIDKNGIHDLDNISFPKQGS
Summary of the method: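 Human 20S proteasome 0.0025 mg/mL at 30 °C in 50 mM Tris pH 7.4, 50 mM NaCl, 0.5 mM EDTA, 0.03% SDS, 7.5% DMSO. Varied inhibitor concentrations; AMC release monitored continuously for 10 min, ex 380/em 460 nm. Ki derived from progress-curve IC50 fit.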

NCI-H522 = experiment: Growth inhibition of human NCI-H522 cells; assay type: functional
SNB-19 = experiment: Growth inhibition of human SNB19 cells; assay type: functional
[8] = Cytotoxicity against human breast cancer cells assessed as cell growth at 10 uM relative to control; assay type: functional; conditions: Cancer cell lines, read-out: Activity; summary of the method: as §1
[9] = Growth inhibition of human HOP92 cells; assay type: functional
RPMI-8226 = experiment: Growth inhibition of human RPMI8226 cells; assay type: functional
A549 = experiment: Growth inhibition of human A549/ATCC cells; assay type: functional
K562 = experiment: Growth inhibition of human K562 cells; assay type: functional
[10] = Growth inhibition of human HCT15 cells; assay type: functional
TK-10 = experiment: Growth inhibition of human TK10 cells; assay type: functional
786-0 = experiment: Growth inhibition of human 786-0 cells; assay type: functional
U-251 = experiment: Growth inhibition of human U251 cells; assay type: functional
PC-3 = experiment: Growth inhibition of human PC3 cells; assay type: functional
CAKI-1 = experiment: Growth inhibition of human CAKI-1 cells; assay type: functional
NCI-H226 = experiment: Growth inhibition of human NCI-H226 cells; assay type: functional
[11] = Cytotoxicity against human CNSC cells assessed as cell growth at 10 uM relative to control; assay type: functional; conditions: read-out: Activity; summary of the method: as §1
[12] = Growth inhibition of human LOXIMVI cells; assay type: functional; conditions: LOX IMVI
[13] = Cytotoxicity against human leukemia cells assessed as cell growth at 10 uM relative to control; assay type: functional; conditions: read-out: Activity; summary of the method: as §1
[14] = Growth inhibition of human OVCAR8 cells; assay type: functional
[15] = read-out: LC50 (the source's name)

In the case of `CC(C)C[C@H](NC(=O)Cn1ccc2ccc(Br)cc2c1=O)B(O)O`, the GI50 [1] is reported as 0.6 µM, the LC50 (concentration killing 50% of cells) [1] is reported as greater than 100 µM and the TGI [1] is reported as 3.95 µM. It also gave a GI50 (HT-29) of 0.73 µM, an LC50 (HT-29) greater than 100 µM and a TGI (HT-29) of 5.52 µM. It also gave a GI50 (IGROV-1) of 6.16 µM, an LC50 (IGROV-1) greater than 100 µM and a TGI (IGROV-1) of 46.9 µM. For the same compound, the GI50 (COLO 205) was 2.83 µM, the TGI (COLO 205) was greater than 100 µM and the CC50 (COLO 205; [15]) was greater than 100 µM. It also gave a growth at 10 µM [2] of -8.89%, a Ki (Chymotrypsinogen A) of 0.29 µM and a GI50 ([3]; UACC-257) of 0.94 µM. For the same compound, the TGI ([3]; UACC-257) was 4.51 µM, the CC50 ([3]; UACC-257, read-out: LC50 (the source's name)) was greater than 100 µM and the GI50 (MDA-MB-231) was 3.18 µM. For the same compound, the TGI (MDA-MB-231) was 19.8 µM, the CC50 (MDA-MB-231; [15]) was greater than 100 µM and the growth at 10 µM [4] was 37.5%. It also gave a GI50 (HOP-62) of 4.94 µM, a TGI (HOP-62) of 27.6 µM and a CC50 (HOP-62; [15]) greater than 100 µM. It also gave a GI50 ([5]; BT-549) of 0.44 µM, a TGI ([5]; BT-549) of 2.65 µM and a CC50 ([5]; BT-549, read-out: LC50 (the source's name)) greater than 100 µM. For the same compound, the GI50 (MCF7) was 0.42 µM, the TGI (MCF7) was greater than 100 µM and the CC50 (MCF7; [15]) was greater than 100 µM. It also gave a GI50 (NCI-H322M) greater than 100 µM, a TGI (NCI-H322M) greater than 100 µM and a CC50 (NCI-H322M; [15]) greater than 100 µM. It also gave a GI50 (NCI-H23) of 5.05 µM, a TGI (NCI-H23) greater than 100 µM and a CC50 (NCI-H23; [15]) greater than 100 µM. For the same compound, the GI50 (A498) was 0.1 µM, the LC50 (A498) was 28.6 µM and the TGI (A498) was 0.58 µM. The GI50 ([6]; RXF 393) was 0.43 µM, the TGI ([6]; RXF 393) was 1.77 µM and the CC50 ([6]; RXF 393, read-out: LC50 (the source's name)) was 5.99 µM. For the same compound, the inhibition [7] was “inactive”, the GI50 (NCI-H522) was 0.59 µM and the LC50 (NCI-H522) was 9.06 µM. The TGI (NCI-H522) was 2.54 µM, the GI50 (SNB-19) was 3.86 µM and the TGI (SNB-19) was greater than 100 µM. For the same compound, the CC50 (SNB-19; [15]) was greater than 100 µM, the growth at 10 µM [8] was 2.23% and the GI50 ([9]; HOP-92) was 2.56 µM. The TGI ([9]; HOP-92) was 8.7 µM, the CC50 ([9]; HOP-92, read-out: LC50 (the source's name)) was greater than 100 µM and the GI50 (RPMI-8226) was 0.32 µM. It also gave a TGI (RPMI-8226) greater than 100 µM, a CC50 (RPMI-8226; [15]) greater than 100 µM and a GI50 (A549) of 4.58 µM. For the same compound, the TGI (A549) was greater than 100 µM, the CC50 (A549; [15]) was greater than 100 µM and the GI50 (K562) was 3.15 µM. For the same compound, the TGI (K562) was greater than 100 µM, the CC50 (K562; [15]) was greater than 100 µM and the GI50 ([10]; HCT-15) was 3.04 µM. The TGI ([10]; HCT-15) was greater than 100 µM, the CC50 ([10]; HCT-15, read-out: LC50 (the source's name)) was greater than 100 µM and the GI50 (TK-10) was 0.65 µM. The LC50 (TK-10) was greater than 100 µM, the TGI (TK-10) was 7.22 µM and the GI50 (786-0) was 4.06 µM. It also gave a TGI (786-0) greater than 100 µM, a CC50 (786-0; [15]) greater than 100 µM and a GI50 (U-251) of 5.56 µM. It also gave a TGI (U-251) greater than 100 µM, a CC50 (U-251; [15]) greater than 100 µM and a GI50 (PC-3) of 6.31 µM. It also gave a TGI (PC-3) greater than 100 µM, a CC50 (PC-3; [15]) greater than 100 µM and a GI50 (CAKI-1) of 0.41 µM. The TGI (CAKI-1) was 10.5 µM, the CC50 (CAKI-1; [15]) was greater than 100 µM and the GI50 (NCI-H226) was 0.47 µM. For the same compound, the TGI (NCI-H226) was 1.84 µM, the CC50 (NCI-H226; [15]) was 5.39 µM and the growth at 10 µM [11] was 24.3%. The GI50 [12] was 0.43 µM, the TGI [12] was 1.85 µM and the CC50 [12, 15] was 7.21 µM. The growth at 10 µM [13] was 0.57%, the GI50 ([14]; OVCAR-8) was 3.53 µM and the TGI ([14]; OVCAR-8) was greater than 100 µM. The CC50 ([14]; OVCAR-8, read-out: LC50 (the source's name)) was greater than 100 µM.
